In ChEMBL document CHEMBL3120099, “Novel S1P(1) receptor agonists--part 2: from bicyclo[3.1.0]hexane-fused thiophenes to isobutyl substituted thiophenes” (J Med Chem, 2014):
Active and inactive are the calls of the source. The calls are words filed in the database; no cut-off is given here.

Experiments:
[1] = target: Sphingosine 1-phosphate receptor 3 (Homo sapiens, UniProt Q99500); test: Agonist activity at human recombinant S1P3 receptor expressed in CHO cells assessed as membrane-bound 35S-GTPgammaS incubated 30 mins prior to substrate addition measured after 1 hr by topcount scintillation counting analysis; format: functional, cell-based
Rattus norvegicus [2] = test: Lymphopenic activity in Wistar rat assessed as reduction in blood lymphocyte count at 10 mg/kg, po after 24 hrs; format: functional
Outline: (§1)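 Normotensive male Wistar rats given 1–10 mg/kg by gavage in 5% DMSO/7.5% succinylated gelatin. Blood taken before and 3, 6 and 24 h after dosing, with later times for some compounds. Lymphocytes counted by hematology analyzer. % LC change calculated per animal relative to the predose value (=100%). Mean ± SEM.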

Rattus norvegicus [3] = test: Lymphopenic activity in Wistar rat assessed as reduction in blood lymphocyte count at 3 mg/kg, po after 6 hrs; format: functional; design: scale not given: the % may be the effect or the level left; outline: as §1
Rattus norvegicus [4] = test: Lymphopenic activity in Wistar rat assessed as reduction in blood lymphocyte count at 3 mg/kg, po after 24 hrs; format: functional; design: scale not given: the % may be the effect or the level left; outline: as §1
Rattus norvegicus [5] = test: Lymphopenic activity in Wistar rat assessed as reduction in blood lymphocyte count at 10 mg/kg, po after 3 hrs; format: functional; design: scale not given: the % may be the effect or the level left; outline: as §1
[6] = target: Sphingosine 1-phosphate receptor 1 (Homo sapiens, UniProt P21453); test: Agonist activity at human recombinant S1P1 receptor expressed in CHO cells assessed as membrane-bound 35S-GTPgammaS incubated 30 mins prior to substrate addition measured after 1 hr by topcount scintillation counting analysis; format: functional, cell-based
Rattus norvegicus [7] = test: Lymphopenic activity in Wistar rat assessed as reduction in blood lymphocyte count at 10 mg/kg, po after 6 hrs; format: functional; design: scale not given: the % may be the effect or the level left; outline: as §1
Rattus norvegicus [8] = test: Lymphopenic activity in Wistar rat assessed as reduction in blood lymphocyte count at 3 mg/kg, po after 3 hrs; format: functional; design: scale not given: the % may be the effect or the level left; outline: as §1
[9] = Drug uptake in Wistar rat mesenteric lymph at 10 mg/kg, po after 1.7 hrs; format: ADME, organism-based, Mesenteric lymph node; design: dose 10 mg/kg, route oral; conditions: read-out: Drug uptake
Outline: (§2)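 Male Wistar rats given 10 mg/kg orally in 5% DMSO/succinylated gelatin. At selected times, anesthesia with thiobutobarbital 150 mg/kg ip, laparotomy and thoracic lymph duct catheter. Mesenteric lymph collected for at least 10 min, with a plasma sample at mid-collection. Methanol precipitation, then LC-MS-MS with internal standard.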

[10] = Plasma concentration in Wistar rat at 10 mg/kg, po after 24.8 hrs; format: ADME, organism-based; design: dose 10 mg/kg, route oral; outline: as §2
[11] = AUC (0 to 24 hrs) in Wistar rat mesenteric lymph at 10 mg/kg, po; format: ADME, organism-based, Mesenteric lymph node; design: time < 24 hr, dose 10 mg/kg, route oral; conditions: in vivo
[12] = Drug uptake in Wistar rat mesenteric lymph at 10 mg/kg, po after 3 hrs; format: ADME, organism-based, Mesenteric lymph node; design: dose 10 mg/kg, route oral; conditions: read-out: Drug uptake; outline: as §2
[13] = Half life in Wistar rat at 1 mg/kg, iv; format: ADME, organism-based; design: dose 1 mg/kg, route intravenous; conditions: in vivo
Outline: (§3)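 Male Wistar rats (~250 g), jugular vein and carotid artery catheters implanted 2 days before dosing under isoflurane with buprenorphine analgesia. 1 mg/kg given as a 5 min jugular infusion in aqueous mixed micellar vehicle (phospholipids, bile acids). Serial EDTA blood sampling up to 24 h. Plasma analysed by LC-MS-MS after methanol precipitation. Noncompartmental analysis.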

[14] = Plasma concentration in Wistar rat at 10 mg/kg, po after 24 hrs; format: ADME, organism-based; design: dose 10 mg/kg, route oral
[15] = Cmax in Wistar rat plasma at 10 mg/kg, po; format: ADME, organism-based; design: dose 10 mg/kg, route oral; outline: as §2
[16] = Drug uptake in Wistar rat mesenteric lymph at 10 mg/kg, po after 1 hr; format: ADME, organism-based, Mesenteric lymph node; design: dose 10 mg/kg, route oral; conditions: read-out: Drug uptake; outline: as §2
[17] = Cmax in Wistar rat at 10 mg/kg, po; format: ADME, organism-based; design: dose 10 mg/kg, route oral; conditions: in vivo
Outline: (§4)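 Male Wistar rats (~250 g), 10 mg/kg by gavage as a DMSO solution added to 7.5% succinylated gelatin in water (5% DMSO final). Sublingual blood under light isoflurane predose and at 0.5, 1, 2, 3, 4, 6, 8, 24 h into EDTA. Plasma LC-MS-MS after methanol precipitation. Noncompartmental parameters. Bioavailability referenced to 1 mg/kg iv.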

[18] = Plasma concentration in Wistar rat at 10 mg/kg, po after 6 days; format: ADME, organism-based; design: dose 10 mg/kg, route oral
[19] = Drug uptake in Wistar rat mesenteric lymph at 10 mg/kg, po after 24.8 hrs; format: ADME, organism-based, Mesenteric lymph node; design: dose 10 mg/kg, route oral; conditions: read-out: Drug uptake; outline: as §2
[20] = Drug uptake in Wistar rat mesenteric lymph at 10 mg/kg, po after 6 hrs; format: ADME, organism-based, Mesenteric lymph node; design: dose 10 mg/kg, route oral; conditions: read-out: Drug uptake; outline: as §2
[21] = Plasma concentration in Wistar rat at 10 mg/kg, po after 3 days; format: ADME, organism-based; design: dose 10 mg/kg, route oral
[22] = Cmax in Wistar rat mesenteric lymph at 10 mg/kg, po; format: ADME, organism-based, Mesenteric lymph node; design: dose 10 mg/kg, route oral; outline: as §2
Rattus norvegicus [23] = test: Clearance in Wistar rat at 1 mg/kg, iv; format: ADME, organism-based; design: dose 1 mg/kg, route intravenous; conditions: in vivo; outline: as §3
[24] = Plasma concentration in Wistar rat at 10 mg/kg, po after 6 hrs; format: ADME, organism-based; design: dose 10 mg/kg, route oral
[25] = Tmax in Wistar rat at 10 mg/kg, po; format: ADME, organism-based; design: dose 10 mg/kg, route oral; conditions: in vivo; outline: as §4
[26] = Tmax in Wistar rat mesenteric lymph at 10 mg/kg, po; format: ADME, organism-based, Mesenteric lymph node; design: dose 10 mg/kg, route oral; outline: as §2
[27] = Drug uptake in Wistar rat mesenteric lymph at 10 mg/kg, po after 2.3 hrs; format: ADME, organism-based, Mesenteric lymph node; design: dose 10 mg/kg, route oral; conditions: read-out: Drug uptake; outline: as §2
[28] = Lipophilicity, log D of the compound at pH 7.4; format: physicochemical; conditions: buffer
[29] = Plasma concentration in Wistar rat at 10 mg/kg, po after 3 hrs; format: ADME, organism-based; design: dose 10 mg/kg, route oral
[30] = Plasma concentration in Wistar rat at 10 mg/kg, po after 2.3 hrs; format: ADME, organism-based; design: dose 10 mg/kg, route oral; outline: as §2
Plasma [31] = test: AUC (0 to 24 hrs) in Wistar rat plasma at 10 mg/kg, po; format: ADME, organism-based; design: time < 24 hr, dose 10 mg/kg, route oral; conditions: in vivo
[32] = AUC (0 to 24 hrs) in Wistar rat at 10 mg/kg, po; format: ADME, organism-based; design: time < 24 hr, dose 10 mg/kg, route oral; conditions: plasma
Rattus norvegicus [33] = test: Lymphopenic activity in Wistar rat assessed as reduction in blood lymphocyte count at 10 mg/kg, po after 72 hrs; format: functional; outline: as §1
Rattus norvegicus [34] = test: Lymphopenic activity in Wistar rat assessed as reduction in blood lymphocyte count at 10 mg/kg, po after 144 hrs; format: functional; outline: as §1
[35] = Tmax in Wistar rat plasma at 10 mg/kg, po; format: ADME, organism-based; design: dose 10 mg/kg, route oral; outline: as §2
[36] = Plasma concentration in Wistar rat at 10 mg/kg, po after 1 hr; format: ADME, organism-based; design: dose 10 mg/kg, route oral; outline: as §2
[37] = Plasma concentration in Wistar rat at 10 mg/kg, po after 1.7 hrs; format: ADME, organism-based; design: dose 10 mg/kg, route oral; outline: as §2
[38] = Volume of distribution at steady state in Wistar rat at 1 mg/kg, iv; format: ADME, organism-based; design: dose 1 mg/kg, route intravenous; conditions: in vivo, read-out: Vdss; outline: as §3
[39] = Intrinsic clearance in Wistar rat hepatocytes assessed per 10^6 cells at 1 uM by LC-MS/MS analysis; format: ADME, cell-based, Hepatocyte; conditions: read-out: CLH
Outline: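 Male rat hepatocytes from two-step collagenase perfusion (viability ≥85%), plated at 5.0 × 10^5 viable cells/mL on collagen and preincubated ~3 h at 37 °C, 5% CO2. Compound at 1 µM final. Duplicate wells sampled at 0–24 h with methanol/0.3% SDS. LC-MS-MS (MRM). CLint from initial first-order disappearance rates.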

[40] = Oral bioavailability in Wistar rat at 10 mg/kg; format: ADME, organism-based; conditions: in vivo; outline: as §4
Plasma [41] = test: AUC (0 to 6.4 hrs) in Wistar rat plasma at 10 mg/kg, po; format: ADME, organism-based; design: time < 6.4 hr, dose 10 mg/kg, route oral; conditions: in vivo
[42] = AUC (0 to 6.4 hrs) in Wistar rat mesenteric lymph at 10 mg/kg, po; format: ADME, organism-based, Mesenteric lymph node; design: time < 6.4 hr, dose 10 mg/kg, route oral; conditions: in vivo

Sphingosine 1-phosphate receptor 3, sequence (Q99500 whole entry): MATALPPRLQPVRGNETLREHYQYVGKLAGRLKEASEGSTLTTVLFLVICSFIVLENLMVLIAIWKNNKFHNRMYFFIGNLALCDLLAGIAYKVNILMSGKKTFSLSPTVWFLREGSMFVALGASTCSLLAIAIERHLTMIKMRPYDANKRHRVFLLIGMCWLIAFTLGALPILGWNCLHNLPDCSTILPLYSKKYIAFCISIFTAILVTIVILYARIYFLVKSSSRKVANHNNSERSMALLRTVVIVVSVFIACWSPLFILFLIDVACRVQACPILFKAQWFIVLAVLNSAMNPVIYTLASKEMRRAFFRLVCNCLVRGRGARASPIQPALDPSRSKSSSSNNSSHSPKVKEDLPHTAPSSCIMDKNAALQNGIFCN
Sphingosine 1-phosphate receptor 1, sequence (P21453 whole entry): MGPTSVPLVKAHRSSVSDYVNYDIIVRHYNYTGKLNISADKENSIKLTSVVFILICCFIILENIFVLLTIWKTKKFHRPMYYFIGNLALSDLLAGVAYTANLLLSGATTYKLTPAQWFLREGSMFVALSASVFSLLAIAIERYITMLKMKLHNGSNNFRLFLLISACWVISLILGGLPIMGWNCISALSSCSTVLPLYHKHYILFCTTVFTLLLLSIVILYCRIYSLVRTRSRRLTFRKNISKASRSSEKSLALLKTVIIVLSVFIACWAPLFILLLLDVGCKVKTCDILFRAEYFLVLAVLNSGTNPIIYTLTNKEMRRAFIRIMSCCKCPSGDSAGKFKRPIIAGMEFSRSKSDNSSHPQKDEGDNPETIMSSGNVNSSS

SMILES: Cc1cc(-c2noc(-c3scc(CC(C)C)c3C)n2)cc(C)c1OCC(O)CNC(=O)CO (racemic)
- EC50 [1]: 528 nM
- % change in blood lymphocyte count from predose (Rattus norvegicus [2]): -80%
- Activity (Rattus norvegicus [3]): -79%
- Activity (Rattus norvegicus [4]): -27%
- Activity (Rattus norvegicus [5]): -72%
- EC50 [6]: 1.5 nM
- Activity (Rattus norvegicus [7]): -79%
- Activity (Rattus norvegicus [8]): -67%

SMILES: CCc1cc(-c2noc(-c3sc(CC)c4c3CCC(C)(C)C4)n2)cc(C)c1OC[C@@H](O)CNC(=O)CO
- concentration at 1.7 h [9]: 4.34 µg/mL
- concentration at 24.8 h [10]: 0.68 µg/mL
- AUC [11]: 70.5 µg·h/mL
- concentration at 3 h [12]: 8.09 µg/mL
- half-life [13]: 21 h
- concentration at 24 h [14]: 0.53 µg/mL
- Cmax [15]: 0.911 µg/mL
- concentration at 1 h [16]: 5.79 µg/mL
- EC50 [1]: 8.9 nM
- Activity (Rattus norvegicus [2]): Active
- Cmax [17]: 1.45 µg/mL
- concentration at 144 h [18]: 0.066 µg/mL
- concentration at 24.8 h [19]: 0.684 µg/mL
- concentration at 6 h [20]: 4.59 µg/mL
- concentration at 72 h [21]: 0.236 µg/mL
- Cmax [22]: 8.09 µg/mL
- clearance (Rattus norvegicus [23]): 0.12 L/h/kg
- concentration at 6 h [24]: 0.911 µg/mL
- Tmax [25]: 6 h
- Tmax [26]: 3 h
- concentration at 2.3 h [27]: 4.6 µg/mL
- EC50 [6]: 4.6 nM
- logD [28]: 4.3
- concentration at 3 h [29]: 0.132 µg/mL
- concentration at 2.3 h [30]: 0.123 µg/mL
- AUC (Plasma [31]): 1.66 µg·h/mL
- AUC(0-t) at 24 h [32]: 28.1 µg·h/mL
- Activity (Rattus norvegicus [33]): Active
- Activity (Rattus norvegicus [34]): Active
- Tmax [35]: 6 h
- concentration at 1 h [36]: 0.0444 µg/mL
- concentration at 1.7 h [37]: 0.0581 µg/mL
- Vd [38]: 3.5 L/kg
- hepatocyte CLint at 1 µM [39]: 3.1 µL/min/1e6 cells
- bioavailability [40]: > 33%

SMILES: CCc1cc(-c2noc(-c3sc(CC)c4c3CCC(C)(C)C4)n2)cc(C)c1OC[C@@H](O)CO
- Cmax [15]: 0.376 µg/mL
- EC50 [1]: 15 nM
- Cmax [22]: 9.05 µg/mL
- Tmax [26]: 1.4 h
- AUC (Plasma [41]): 1880 ng/mL/h
- EC50 [6]: 2.4 nM
- AUC [42]: 31300 ng/mL/h
- logD [28]: 5.4
- Tmax [35]: 6.4 h

SMILES: CCc1cc(-c2noc(-c3sc(CC)c4c3CCC(C)(C)C4)n2)cc(C)c1OCCNCCC(=O)O
- AUC [11]: 60.4 µg·h/mL
- Cmax [15]: 0.813 µg/mL
- EC50 [1]: 5.8 nM
- Cmax [22]: 9.53 µg/mL
- Tmax [26]: 0.75 h
- EC50 [6]: 1.4 nM
- logD [28]: 4.9
- AUC (Plasma [31]): 16.3 µg·h/mL
- Tmax [35]: 8 h
